Measured values from ChEMBL document CHEMBL1121540, “Synthesis and antibacterial activity of new 1-oxa-1-dethiacephalosporins” (1980).
In brackets after ≈: the same amount, converted by molar mass.

How the values were obtained:
Assay type in all cases: functional
[1] = tested on: Proteus mirabilis; assay: In vitro minimum inhibitory concentration (MIC) against Proteus mirabilis 1
In short: (§1)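 Agar dilution on heart infusion agar; the MIC is read as the lowest concentration that inhibits growth of the strain.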

[2] = tested on: Serratia marcescens; assay: In vitro minimum inhibitory concentration (MIC) against Serratia marcescens.; in short: as §1
[3] = tested on: Pseudomonas aeruginosa; assay: In vitro minimum inhibitory concentration (MIC) against NCTC 10490 strain of Pseudomonas aeruginosa; in short: as §1
[4] = tested on: Staphylococcus aureus; assay: In vitro minimum inhibitory concentration (MIC) against 209P JC-1 strain of Staphylococcus aureus; in short: as §1
[5] = tested on: Escherichia coli; assay: In vitro minimum inhibitory concentration (MIC) against NIHJ JC-2 strain of Escherichia coli; in short: as §1
[6] = tested on: Klebsiella pneumoniae; assay: In vitro minimum inhibitory concentration (MIC) against Klebsiella pneumonia 12; in short: as §1
[7] = tested on: Bacillus subtilis; assay: In vitro minimum inhibitory concentration (MIC) against ATCC 6633 strain of Bacillus subtilis; in short: as §1

Row | MIC [1] [µg/mL] | MIC [2] [µg/mL] | MIC [3] [µg/mL] | MIC [4] [µg/mL] | MIC [5] [µg/mL] | MIC [6] [µg/mL] | MIC [7] [µg/mL] | Compound
1 | 0.025 (≈ 0.0652 µM) | 50 (≈ 130 µM) | 25 (≈ 65.2 µM) | 6.25 (≈ 16.3 µM) | 0.05 (≈ 0.13 µM) | 0.05 (≈ 0.13 µM) | 25 (≈ 65.2 µM) | CO/N=C(\C(=O)N[C@@H]1C(=O)N2C(C(=O)O)=CCS[C@H]12)c1csc(N)n1 [CEFTIZOXIME]
2 | 6.25 (≈ 18.1 µM) | 100 (≈ 290 µM) | 800 (≈ 2320 µM) | 1.56 (≈ 4.52 µM) | 25 (≈ 72.4 µM) | 12.5 (≈ 36.2 µM) | 25 (≈ 72.4 µM) | CO/N=C(\C(=O)N[C@@H]1C(=O)N2C(C(=O)O)=CCO[C@H]12)c1ccccc1
3 | 0.2 (≈ 0.506 µM) | 25 (≈ 63.2 µM) | 12.5 (≈ 31.6 µM) | 12.5 (≈ 31.6 µM) | 0.78 (≈ 1.97 µM) | 0.78 (≈ 1.97 µM) | 50 (≈ 126 µM) | CC(C)O/N=C(\C(=O)N[C@@H]1C(=O)N2C(C(=O)O)=CCO[C@H]12)c1csc(N)n1
4 | 3.13 (≈ 8.52 µM) | 100 (≈ 272 µM) | 800 (≈ 2180 µM) | 12.5 (≈ 34 µM) | 6.25 (≈ 17 µM) | 1.56 (≈ 4.25 µM) | 100 (≈ 272 µM) | CO/N=C(/C(=O)N[C@@H]1C(=O)N2C(C(=O)O)=CCO[C@H]12)c1csc(N)n1

The next lines start with the molecule.

Row | Compound | MIC [1] [µg/mL] | MIC [2] [µg/mL] | MIC [3] [µg/mL] | MIC [4] [µg/mL] | MIC [5] [µg/mL] | MIC [6] [µg/mL] | MIC [7] [µg/mL]
5 | CO/N=C(\C(=O)N[C@@H]1C(=O)N2C(C(=O)O)=CCO[C@H]12)c1csc(N)n1 | 0.2 (≈ 0.544 µM) | 100 (≈ 272 µM) | 800 (≈ 2180 µM) | 25 (≈ 68.1 µM) | 0.2 (≈ 0.544 µM) | 0.78 (≈ 2.12 µM) | 100 (≈ 272 µM)
6 | CCCCO/N=C(\C(=O)N[C@@H]1C(=O)N2C(C(=O)O)=CCO[C@H]12)c1csc(N)n1 | 0.78 (≈ 1.91 µM) | 100 (≈ 244 µM) | 12.5 (≈ 30.5 µM) | 12.5 (≈ 30.5 µM) | 0.78 (≈ 1.91 µM) | 3.13 (≈ 7.64 µM) | 50 (≈ 122 µM)
7 | CO/N=C(\C(=O)N[C@@H]1C(=O)N2C(C(=O)O)=CCO[C@H]12)c1ccco1 | 0.78 (≈ 2.33 µM) | 100 (≈ 298 µM) | 800 (≈ 2390 µM) | 12.5 (≈ 37.3 µM) | 6.25 (≈ 18.6 µM) | 1.56 (≈ 4.65 µM) | 50 (≈ 149 µM)
8 | C=CCO/N=C(\C(=O)N[C@@H]1C(=O)N2C(C(=O)O)=CCO[C@H]12)c1csc(N)n1 | 0.1 (≈ 0.254 µM) | 100 (≈ 254 µM) | 50 (≈ 127 µM) | 6.25 (≈ 15.9 µM) | 3.13 (≈ 7.96 µM) | 1.56 (≈ 3.97 µM) | 100 (≈ 254 µM)
9 | C#CCO/N=C(\C(=O)N[C@@H]1C(=O)N2C(C(=O)O)=CCO[C@H]12)c1csc(N)n1 | 0.1 (≈ 0.256 µM) | 100 (≈ 256 µM) | 400 (≈ 1020 µM) | 12.5 (≈ 31.9 µM) | 1.56 (≈ 3.99 µM) | 0.2 (≈ 0.511 µM) | 25 (≈ 63.9 µM)
10 | CCO/N=C(\C(=O)N[C@@H]1C(=O)N2C(C(=O)O)=CCO[C@H]12)c1csc(N)n1 | 0.05 (≈ 0.131 µM) | 12.5 (≈ 32.8 µM) | 3.13 (≈ 8.21 µM) | 6.25 (≈ 16.4 µM) | 0.1 (≈ 0.262 µM) | 0.1 (≈ 0.262 µM) | 50 (≈ 131 µM)
